# Data from ChEMBL document CHEMBL4229460, “Design and biological evaluation of novel hybrids of 1, 5-diarylpyrazole and Chrysin for selective COX-2 inhibition” (Bioorg Med Chem, 2018).
# Key:
# Assay type in all cases: functional
# HeLa [1] = test: Cell cycle arrest in human HeLa cells assessed as accumulation at G1 phase at 10 uM after 24 hrs by propidium iodide staining based flow cytometry (reference value: 55.51%)
# HeLa [2] = test: Induction of apoptosis in human HeLa cells assessed as necrotic cells at 1.25 uM after 24 hrs by Annexin-V-FITC/propidium iodide staining based flow cytometry (reference value: 0.242%)
# Method in brief: (§1)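 HeLa seeded at 2 × 10⁵ cells/well. Dose series was 0, 1.25, 2.5, 5 and 10 μM for 24 h; time course was 5 μM for 12, 24, 36 or 48 h. Trypsinized and washed in ice-cold PBS, then stained in binding buffer with Annexin V-FITC and PI for 10 min in the dark. Flow cytometry scored early (Annexin⁺/PI⁻) and late (Annexin⁺/PI⁺) apoptotic cells.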
# HeLa [3] = test: Cell cycle arrest in human HeLa cells assessed as accumulation at G2/M phase at 2.5 uM after 24 hrs by propidium iodide staining based flow cytometry (reference value: 21.45%)
# HeLa [4] = test: Induction of apoptosis in human HeLa cells assessed as late apoptotic cells at 10 uM after 24 hrs by Annexin-V-FITC/propidium iodide staining based flow cytometry (reference value: 1.72%); method in brief: as §1
# HeLa [5] = test: Induction of apoptosis in human HeLa cells assessed as late apoptotic cells at 5 uM after 36 hrs by Annexin-V-FITC/propidium iodide staining based flow cytometry (reference value: 2.57%); method in brief: as §1
# HeLa [6] = test: Disruption of mitochondrial membrane potential in human HeLa cells assessed as collapse of the mitochondrial membrane potential at 10 uM after 12 hrs by JC1 staining based flow cytometry (reference value: 0.768%)
# HeLa [7] = test: Cell cycle arrest in human HeLa cells assessed as accumulation at G1 phase at 5 uM after 24 hrs by propidium iodide staining based flow cytometry (reference value: 55.51%)
smiles,measurement,setting,value
COc1ccc(-c2cc(COC(=O)COc3cc(O)c4c(=O)cc(-c5ccccc5)oc4c3)nn2-c2ccc(C)cc2)cc1,Activity,HeLa [1],76.02%
same,Activity,HeLa [2],1.18%
same,Activity,HeLa [3],9.58%
same,Activity,HeLa [4],11.5%
same,Activity,HeLa [5],7.82%
same,Activity,HeLa [6],13.3%
same,Activity,HeLa [7],72.83%
